Data published in ChEMBL document CHEMBL1147738, “Potent and selective mitogen-activated protein kinase kinase (MEK) 1,2 inhibitors. 1. 4-(4-bromo-2-fluorophenylamino)-1- methylpyridin-2(1H)-ones” (J Med Chem, 2006).
pIC50: −log10 of the molar value.

Assays:
[1] = target: T1, MAP kinase-activated protein kinase 5 (Homo sapiens) (UniProt Q8IW41); assay: Inhibition of PRAK at 10 uM
T1 sequence (whole entry): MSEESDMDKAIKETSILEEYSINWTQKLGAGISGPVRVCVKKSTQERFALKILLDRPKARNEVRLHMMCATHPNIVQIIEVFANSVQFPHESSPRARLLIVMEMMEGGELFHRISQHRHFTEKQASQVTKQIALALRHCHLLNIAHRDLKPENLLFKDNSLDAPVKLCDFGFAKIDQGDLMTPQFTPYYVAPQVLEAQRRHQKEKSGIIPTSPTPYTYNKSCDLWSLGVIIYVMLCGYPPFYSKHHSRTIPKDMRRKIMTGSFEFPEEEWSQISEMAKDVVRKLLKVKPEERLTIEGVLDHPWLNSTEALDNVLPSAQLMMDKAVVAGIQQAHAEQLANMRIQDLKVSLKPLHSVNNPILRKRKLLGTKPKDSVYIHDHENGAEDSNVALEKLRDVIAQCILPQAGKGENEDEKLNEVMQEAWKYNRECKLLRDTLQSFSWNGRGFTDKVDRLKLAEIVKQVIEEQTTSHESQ
Procedure, shortened: (§1)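 Kinase panel run at Upstate (Dundee). Each compound was tested at 10 µM against each enzyme and reported as % inhibition.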

[2] = target: Ribosomal protein S6 kinase alpha-5 (Homo sapiens) (UniProt O75582); assay: Inhibition of MSK1 at 10 uM; procedure, shortened: as §1
[3] = target: RAC-alpha serine/threonine-protein kinase (Homo sapiens) (UniProt P31749); assay: Inhibition of PKBa at 10 uM; procedure, shortened: as §1
[4] = target: Mitogen-activated protein kinase 1 (Homo sapiens) (UniProt P28482); assay: Inhibition of MAPK2/ERK2 at 10 uM; procedure, shortened: as §1
[5] = target: Mitogen-activated protein kinase 8 (Homo sapiens) (UniProt P45983); assay: Inhibition of JNK/SAPK1c at 10 uM; procedure, shortened: as §1
Homo sapiens = organism: Homo sapiens; conditions: at 10 µM
[6] = target: Tyrosine-protein kinase Lck (Homo sapiens) (UniProt P06239); assay: Inhibition of LCK at 10 uM; procedure, shortened: as §1
[7] = target: Dual specificity tyrosine-phosphorylation-regulated kinase 1A (Homo sapiens) (UniProt Q13627); assay: Inhibition of DYRK1a at 10 uM; procedure, shortened: as §1
[8] = target: MAP kinase-activated protein kinase 2 (Homo sapiens) (UniProt P49137); assay: Inhibition of MAPKAP-K2 at 10 uM; procedure, shortened: as §1
HT-29 = assay: Inhibition of ERK phosphorylation in HT29 tumor bearing NCr-nu/nu mice after 4 hrs at 10 mg/kg, po; format: functional; conditions: Mus musculus, HT-29, 4 h
[9] = target: Dual specificity mitogen-activated protein kinase kinase 1 (Homo sapiens, UniProt Q02750); assay: Inhibitory activity against MEK1
Sequence of Dual specificity mitogen-activated protein kinase kinase 1 (Q02750 whole entry): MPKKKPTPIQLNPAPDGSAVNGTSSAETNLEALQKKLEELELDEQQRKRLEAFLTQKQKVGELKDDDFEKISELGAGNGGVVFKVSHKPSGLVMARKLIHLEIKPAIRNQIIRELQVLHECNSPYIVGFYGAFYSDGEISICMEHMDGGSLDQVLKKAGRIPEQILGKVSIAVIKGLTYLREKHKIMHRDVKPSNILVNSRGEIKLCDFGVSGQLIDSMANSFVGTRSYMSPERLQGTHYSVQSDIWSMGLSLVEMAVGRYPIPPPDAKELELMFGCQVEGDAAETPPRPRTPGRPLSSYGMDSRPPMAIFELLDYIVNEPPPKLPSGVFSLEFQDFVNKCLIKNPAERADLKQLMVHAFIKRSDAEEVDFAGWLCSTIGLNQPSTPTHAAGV

Sequence of Ribosomal protein S6 kinase alpha-5 (Homo sapiens) (O75582 whole entry, looked up): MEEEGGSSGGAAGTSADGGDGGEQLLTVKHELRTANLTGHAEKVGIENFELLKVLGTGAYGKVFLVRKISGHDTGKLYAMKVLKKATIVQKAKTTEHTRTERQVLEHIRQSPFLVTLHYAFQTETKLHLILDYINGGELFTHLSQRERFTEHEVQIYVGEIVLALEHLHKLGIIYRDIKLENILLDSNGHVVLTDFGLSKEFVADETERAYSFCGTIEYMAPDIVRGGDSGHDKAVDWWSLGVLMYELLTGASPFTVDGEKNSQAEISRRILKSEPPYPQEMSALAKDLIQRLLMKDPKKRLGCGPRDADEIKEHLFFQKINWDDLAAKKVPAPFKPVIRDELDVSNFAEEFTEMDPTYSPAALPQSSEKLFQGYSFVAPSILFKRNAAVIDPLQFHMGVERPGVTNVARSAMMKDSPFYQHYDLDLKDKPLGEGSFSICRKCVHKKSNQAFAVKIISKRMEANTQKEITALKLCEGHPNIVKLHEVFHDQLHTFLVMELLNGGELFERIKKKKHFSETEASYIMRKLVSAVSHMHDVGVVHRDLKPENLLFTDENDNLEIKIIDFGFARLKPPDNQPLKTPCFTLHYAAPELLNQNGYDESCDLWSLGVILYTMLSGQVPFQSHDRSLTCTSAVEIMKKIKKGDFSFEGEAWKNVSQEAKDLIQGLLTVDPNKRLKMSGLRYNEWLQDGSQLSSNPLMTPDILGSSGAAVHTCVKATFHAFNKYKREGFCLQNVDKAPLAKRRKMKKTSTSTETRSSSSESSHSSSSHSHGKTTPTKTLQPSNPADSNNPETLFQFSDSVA
Sequence of Tyrosine-protein kinase Lck (Homo sapiens) (P06239 2-509 limits assumed): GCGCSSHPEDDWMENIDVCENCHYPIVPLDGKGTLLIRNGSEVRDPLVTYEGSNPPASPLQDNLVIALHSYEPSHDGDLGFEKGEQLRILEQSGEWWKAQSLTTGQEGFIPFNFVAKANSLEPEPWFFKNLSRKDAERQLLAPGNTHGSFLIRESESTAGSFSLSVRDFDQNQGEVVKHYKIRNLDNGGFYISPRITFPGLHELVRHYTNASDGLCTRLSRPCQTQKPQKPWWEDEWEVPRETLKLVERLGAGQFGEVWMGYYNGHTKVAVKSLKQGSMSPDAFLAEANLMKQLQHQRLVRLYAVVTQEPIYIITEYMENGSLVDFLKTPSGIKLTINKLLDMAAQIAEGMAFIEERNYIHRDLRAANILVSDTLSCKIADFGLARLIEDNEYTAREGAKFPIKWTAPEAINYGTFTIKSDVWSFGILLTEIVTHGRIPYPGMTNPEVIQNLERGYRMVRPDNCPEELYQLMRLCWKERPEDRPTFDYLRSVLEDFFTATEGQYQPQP
Sequence of Mitogen-activated protein kinase 1 (Homo sapiens) (P28482 whole entry): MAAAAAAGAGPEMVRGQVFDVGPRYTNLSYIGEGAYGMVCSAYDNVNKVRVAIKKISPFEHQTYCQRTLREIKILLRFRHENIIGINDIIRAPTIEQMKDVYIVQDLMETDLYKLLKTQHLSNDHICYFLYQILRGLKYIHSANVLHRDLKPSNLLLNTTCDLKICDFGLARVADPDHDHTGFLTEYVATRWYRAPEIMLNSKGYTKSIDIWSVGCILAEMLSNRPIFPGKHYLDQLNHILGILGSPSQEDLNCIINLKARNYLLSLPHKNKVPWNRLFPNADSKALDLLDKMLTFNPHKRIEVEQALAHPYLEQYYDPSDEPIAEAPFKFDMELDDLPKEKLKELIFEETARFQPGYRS
Sequence of Mitogen-activated protein kinase 8 (Homo sapiens) (P45983 whole entry): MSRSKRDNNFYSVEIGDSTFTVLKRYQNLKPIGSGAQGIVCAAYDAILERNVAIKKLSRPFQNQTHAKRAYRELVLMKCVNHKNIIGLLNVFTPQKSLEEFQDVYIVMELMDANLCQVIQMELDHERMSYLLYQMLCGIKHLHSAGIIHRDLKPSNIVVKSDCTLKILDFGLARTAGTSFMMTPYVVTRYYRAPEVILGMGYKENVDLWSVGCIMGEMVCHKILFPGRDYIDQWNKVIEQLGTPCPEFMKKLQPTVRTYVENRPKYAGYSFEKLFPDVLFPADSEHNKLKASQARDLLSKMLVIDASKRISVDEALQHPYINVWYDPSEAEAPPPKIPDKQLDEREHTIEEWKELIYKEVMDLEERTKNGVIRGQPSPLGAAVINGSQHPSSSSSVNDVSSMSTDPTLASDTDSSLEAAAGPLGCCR
Sequence of RAC-alpha serine/threonine-protein kinase (Homo sapiens) (P31749 whole entry): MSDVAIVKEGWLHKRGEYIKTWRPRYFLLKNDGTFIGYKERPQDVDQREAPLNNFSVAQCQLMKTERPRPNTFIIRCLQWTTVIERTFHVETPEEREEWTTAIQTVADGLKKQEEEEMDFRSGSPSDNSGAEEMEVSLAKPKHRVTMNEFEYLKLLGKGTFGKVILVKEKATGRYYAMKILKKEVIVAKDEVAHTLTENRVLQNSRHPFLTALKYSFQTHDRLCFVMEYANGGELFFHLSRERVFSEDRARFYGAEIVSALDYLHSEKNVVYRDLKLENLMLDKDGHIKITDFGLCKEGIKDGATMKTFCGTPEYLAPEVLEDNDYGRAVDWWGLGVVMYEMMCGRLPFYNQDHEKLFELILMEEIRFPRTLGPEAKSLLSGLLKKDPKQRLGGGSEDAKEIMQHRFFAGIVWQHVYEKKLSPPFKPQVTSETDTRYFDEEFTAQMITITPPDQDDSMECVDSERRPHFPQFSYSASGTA
Sequence of MAP kinase-activated protein kinase 2 (Homo sapiens) (P49137 whole entry, looked up): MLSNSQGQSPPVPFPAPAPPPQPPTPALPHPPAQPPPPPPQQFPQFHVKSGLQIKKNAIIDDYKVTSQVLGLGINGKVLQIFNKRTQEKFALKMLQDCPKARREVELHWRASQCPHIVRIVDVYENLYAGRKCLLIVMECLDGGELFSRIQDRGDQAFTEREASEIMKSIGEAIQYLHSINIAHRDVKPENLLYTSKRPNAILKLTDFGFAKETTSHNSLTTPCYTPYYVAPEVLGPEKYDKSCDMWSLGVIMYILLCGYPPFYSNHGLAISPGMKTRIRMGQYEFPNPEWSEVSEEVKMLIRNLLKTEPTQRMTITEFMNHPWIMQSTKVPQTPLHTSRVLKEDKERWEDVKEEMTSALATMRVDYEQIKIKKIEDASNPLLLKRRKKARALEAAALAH

inhibition [1] [%] | inhibition [2] [%] | inhibition [3] [%] | inhibition [4] [%] | inhibition [5] [%] | inhibition (Homo sapiens) [%] | inhibition [6] [%] | inhibition [7] [%] | inhibition [8] [%] | pIC50 [9] | Compound | inhibition in vivo at 10 mg/kg (HT-29) [%]
18 | 5 | 6 | 6 | 23 | -3 | 9 | 15 | 14 |  | CCONC(=O)c1cn(C)c(=O)c(C)c1Nc1ccc(Br)cc1F | > 80
16 | 2 | -4 | 6 | 23 | -7 | 13 | 10 | 8 | 7.74 | Cc1c(Nc2ccc(Br)cc2F)c(C(=O)NOCCO)cn(C)c1=O | > 80
9 | 6 | 12 | -9 | 7 | -9 | -1 | 2 | 1 | 6.98 | CONC(=O)c1cn(C)c(=O)c(C)c1Nc1ccc(Br)cc1F | > 80
